{
  "source": "paper PMC8596596",
  "about": "(Journal of Clinical Pharmacology, 2021)",
  "key": {"healthy elderly subjects [1]": {"tested_on": "healthy elderly subjects", "assay": "Visual-verbal learning test", "format": "in vivo, human", "details": "4 mg oral, vs placebo", "method_in_brief": "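A 30-word list was presented. Immediate recall rounds assessed acquisition at 1.5 h postdose, followed by delayed recall and recognition. Subjects received oral 4 mg, 2 mg or placebo in a crossover design; single-occasion test. Analysed by mixed-model ANOVA with treatment and period as fixed factors and subject as random factor, comparing least-squares means with placebo.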"}, "[2]": {"assay": "Plasma pharmacokinetics, noncompartmental analysis", "format": "in vivo", "details": "human, po", "method_in_brief": "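K2-EDTA plasma underwent liquid-liquid extraction and LC-MS/MS: phenyl column, isocratic 0.025% NH4OH in 67% acetonitrile, positive MRM at m/z 312→143, deuterated internal standard. QC levels were 0.300, 1.50 and 8.00 ng/mL. Parameters were obtained by noncompartmental analysis.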"}, "healthy elderly subjects [3]": {"tested_on": "healthy elderly subjects", "assay": "Population PK-PD model", "format": "in vivo, human"}, "M2 mAChR": {"target": "M2 mAChR", "details": "read-out: equilibrium dissociation constant [Kd] for M2; cited from earlier work"}, "Population PK model": {"assay": "Population PK model", "format": "in vivo, human", "details": "oral", "method_in_brief": "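Nonlinear mixed-effects modelling of plasma concentrations after oral 2 and 4 mg in healthy elderly subjects. 1-, 2- and 3-compartment models were explored, with or without absorption lag time and transit compartments. Between-subject and between-occasion variability were added bottom-up (P < .01). Age, sex, weight and BMI were tested as covariates (forward P < .01, backward P < .001). The final model had 2 compartments with linear elimination.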"}, "M4 mAChR": {"target": "M4 mAChR", "details": "read-out: equilibrium dissociation constant [Kd] for M4; cited from earlier work"}, "healthy elderly subjects [4]": {"tested_on": "healthy elderly subjects", "assay": "Saccadic and smooth pursuit eye movements", "format": "in vivo, human", "method_in_brief": "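Subjects followed a horizontally moving target on a screen 58 cm away. The target moved continuously for smooth pursuit and jumped side to side for saccades, and movements were recorded by computer. Oral 2 mg, 4 mg or placebo in a crossover design in healthy elderly subjects; tests predose and at 1, 2.5, 4, 7 and 22 h. Mixed-model ANCOVA with baseline covariate.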"}, "healthy elderly subjects [5]": {"tested_on": "healthy elderly subjects", "assay": "Finger tapping test", "format": "in vivo, human", "details": "both doses (2 and 4 mg)", "method_in_brief": "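Finger tapping with the index finger of the dominant hand on a computer space bar, as fast as possible. Each session had 5 trials of 10 s, and mean tapping rate and SD were analysed. Oral 2 mg, 4 mg or placebo in a crossover design; tests predose and at 1, 2.5, 4, 7 and 22 h. Mixed-model ANCOVA with baseline covariate.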"}, "healthy elderly subjects [6]": {"tested_on": "healthy elderly subjects", "assay": "Body sway", "format": "in vivo, human", "details": "22 hours postdose", "method_in_brief": "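Crossover in healthy elderly subjects given oral 2 mg, 4 mg or placebo. Postural stability was measured with a body sway meter recording movement in a single plane over 2 minutes, with movements integrated. Measured twice predose and at 1, 2.5, 4, 7 and 22 h postdose. Analysis used mixed-model ANCOVA with time and treatment factors and the average baseline as covariate.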"}, "healthy elderly subjects [7]": {"tested_on": "healthy elderly subjects", "assay": "N-back task", "format": "in vivo, human", "details": "vs placebo"}, "healthy elderly subjects [8]": {"tested_on": "healthy elderly subjects", "assay": "Visual analog scales", "format": "in vivo, human", "details": "both doses (2 and 4 mg)", "method_in_brief": "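Bond and Lader visual analog scales rated alertness, mood and calmness, and nausea was rated on a 100-mm line. Oral 2 mg, 4 mg or placebo in a crossover design in healthy elderly subjects. Ratings were made repeatedly predose and up to 22 h postdose. Analysed by mixed-model ANCOVA with baseline covariate against placebo.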"}, "healthy elderly subjects [9]": {"tested_on": "healthy elderly subjects", "assay": "Mismatch negativity auditory event-related potential", "format": "in vivo, human", "details": "vs placebo", "method_in_brief": "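Passive auditory oddball while subjects watched a silent movie. 750 tones were given (600 frequent, 150 deviant), each 150 ms at 75 dB, at a fixed 2 Hz rate. Event-related potential recorded by EEG. Healthy elderly subjects received oral 2 or 4 mg or placebo in a crossover design with repeated postdose sessions. Compared with placebo by mixed-model analysis.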"}, "M5 mAChR": {"target": "M5 mAChR", "details": "read-out: equilibrium dissociation constant [Kd] for M5; cited from earlier work"}, "[10]": {"details": "cited from earlier work"}, "M3 mAChR": {"target": "M3 mAChR", "details": "read-out: equilibrium dissociation constant [Kd] for M3; cited from earlier work"}, "healthy elderly subjects [11]": {"tested_on": "healthy elderly subjects", "assay": "Safety and tolerability", "format": "in vivo, human", "details": "2 and 4 mg oral", "method_in_brief": "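Safety was monitored through treatment-emergent adverse events, laboratory tests, vital signs and ECG during each period. Randomization gave the 4-mg dose only after the 2-mg study day had been completed. A snack was given within 30 minutes before dosing, and caffeine and nicotine were not allowed. Oral single doses with a 1-week washout.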"}, "healthy elderly subjects [12]": {"tested_on": "healthy elderly subjects", "assay": "Pupillometry", "format": "in vivo, human", "method_in_brief": "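Pupil images were taken with a digital camera and single flash. Pupil and iris diameters were measured horizontally in pixels, and the pupil/[…] diameter ratio was calculated for each eye. Oral 2 mg, 4 mg or placebo in a crossover design in healthy elderly subjects. Measured twice predose and at 1, 2.5, 4, 7 and 22 h. Mixed-model ANCOVA with baseline covariate against placebo.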"}, "healthy elderly subjects [13]": {"tested_on": "healthy elderly subjects", "assay": "Adaptive tracking test", "format": "in vivo, human", "details": "for decrease in mean adaptive tracking test performance: vs placebo", "method_in_brief": "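Randomized, double-blind, placebo-controlled 3-way crossover in 12 subjects aged 65–80 years (MMSE ≥28). Single oral doses of 2 or 4 mg test compound or placebo, 1-week washout. Joystick pursuit task: the subject keeps a dot inside a randomly moving circle, whose speed rises with success and falls with failure. Tested twice predose and at 1, 2.5, 4, 7 and 22 h. Mixed-model ANCOVA with baseline covariate; least-squares means versus placebo.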"}, "M1 mAChR": {"target": "M1 mAChR", "details": "read-out: equilibrium dissociation constant [Kd] for M1; cited from earlier work"}, "healthy subjects [14]": {"tested_on": "healthy subjects", "details": "cited from earlier work"}, "healthy subjects [15]": {"tested_on": "healthy subjects", "details": "cited from earlier work", "remark": "listed apart in the source"}},
  "note": "Where “and” joins values, the source holds several entries; their conditions need not be identical. Equal entries are not always repeated. Where two headings read alike, the source gives them in different places.",
  "data": [
    {"smiles": "OC(CCN1CCCCC1)(c1ccccc1)C1CC2C=CC1C2", "note": "(centres unmarked) [biperiden]", "values": [
      {"measurement": "VVLT second immediate recall round, fewer words recalled", "setting": "healthy elderly subjects [1]", "value": 2.5, "unit": "words"},
      {"measurement": "VVLT third immediate recall round, fewer words recalled", "setting": "healthy elderly subjects [1]", "value": 2.9, "unit": "words"},
      {"measurement": "AUC(0-t)", "setting": "[2]; 2 mg", "value": 18.4, "unit": "ng·h/mL"},
      {"measurement": "Cmax", "setting": "[2]; 2 mg", "value": 3.51, "unit": "ng/mL"},
      {"measurement": "AUC(0-t)", "setting": "[2]; 4 mg", "value": 39.5, "unit": "ng·h/mL"},
      {"measurement": "Cmax", "setting": "[2]; 4 mg", "value": 7.45, "unit": "ng/mL"},
      {"measurement": "Tmax", "setting": "[2]; 4 mg", "value": 2, "unit": "h"},
      {"measurement": "adaptive tracking, linear concentration-effect slope", "setting": "healthy elderly subjects [3]", "value": "−0.98", "unit": "percentage point/ng/mL"},
      {"measurement": "n-back 0-back accuracy measure, drug effect", "setting": "healthy elderly subjects [3]", "value": "No significant effect"},
      {"measurement": "n-back 0-back reaction time, Emax", "setting": "healthy elderly subjects [3]", "value": 288.5, "unit": "milliseconds"},
      {"measurement": "n-back 0-back reaction time, Hill coefficient", "setting": "healthy elderly subjects [3]", "value": 2.25},
      {"measurement": "n-back 1-back accuracy measure, linear drug effect slope", "setting": "healthy elderly subjects [3]", "value": -0.011, "unit": "ng⁻¹ mL⁻¹"},
      {"measurement": "n-back 1-back reaction time, linear drug effect slope", "setting": "healthy elderly subjects [3]", "value": 16.18, "unit": "ms/ng/mL"},
      {"measurement": "n-back 2-back reaction time, linear drug effect slope", "setting": "healthy elderly subjects [3]", "value": 11.08, "unit": "ms/ng/mL"},
      {"measurement": "Kd", "setting": "M2 mAChR", "value": "6.3 ± 0.5", "unit": "nM"},
      {"measurement": "half-life", "setting": "Population PK model; human, plasma", "value": 29.5, "unit": "h"},
      {"measurement": "Absorption rate constant", "setting": "Population PK model; population PK estimate", "value": "2.73 (BOV = 97.7%) /hour"},
      {"measurement": "Clearance", "setting": "Population PK model; population PK estimate", "value": "78.06 (IIV = 172%, BOV = 12%) L/h/F"},
      {"measurement": "Lag time", "setting": "Population PK model; population PK estimate", "value": "0.54 (BOV = 75%) hours"},
      {"measurement": "Volume of distribution—central", "setting": "Population PK model; population PK estimate", "value": "491.40 (IIV = 79.5%) L/F"},
      {"measurement": "Kd", "setting": "M4 mAChR", "value": "2.4 ± 0.03", "unit": "nM"},
      {"measurement": "smooth pursuit, effect", "setting": "healthy elderly subjects [4]; 2 mg oral, vs placebo", "value": "No significant effect"},
      {"measurement": "smooth pursuit decrease", "setting": "healthy elderly subjects [4]; 4 mg oral, vs placebo", "value": 3.55, "unit": "percentage point"},
      {"measurement": "saccadic inaccuracy, peak velocity, or reaction time, effect", "setting": "healthy elderly subjects [4]; both doses (2 and 4 mg) vs placebo", "value": "No significant effects"},
      {"measurement": "tapping-test performance, change", "setting": "healthy elderly subjects [5]", "value": "No significant changes"},
      {"measurement": "body sway, recovery", "setting": "healthy elderly subjects [6]", "value": "not normalized 22 hours postdose"},
      {"measurement": "n-back reaction time and accuracy, change", "setting": "healthy elderly subjects [7]; 2 mg oral", "value": "No significant change"},
      {"measurement": "n-back 0-back condition reaction time, mean difference", "setting": "healthy elderly subjects [7]; 4 mg oral", "value": 37.2, "unit": "milliseconds"},
      {"measurement": "n-back 1-back condition reaction time, mean difference", "setting": "healthy elderly subjects [7]; 4 mg oral", "value": 49.9, "unit": "milliseconds"},
      {"measurement": "n-back 2-back condition accuracy, decrease", "setting": "healthy elderly subjects [7]; 4 mg oral", "value": 0.06},
      {"measurement": "n-back task reaction time increase", "setting": "healthy elderly subjects [7]; 4 mg oral", "value": "≤ 50", "unit": "millisecond"},
      {"measurement": "VAS Bond and Lader subscales of mood, alertness, and calmness, change", "setting": "healthy elderly subjects [8]", "value": "No significant changes"},
      {"measurement": "VAS nausea scores, change", "setting": "healthy elderly subjects [8]", "value": "No significant changes"},
      {"measurement": "MMN latency at Fz, increase", "setting": "healthy elderly subjects [9]; 2 mg oral", "value": 12.1, "unit": "milliseconds"},
      {"measurement": "MMN latency at Fz, increase", "setting": "healthy elderly subjects [9]; 4 mg oral", "value": 13.9, "unit": "milliseconds"},
      {"measurement": "Kd", "setting": "M5 mAChR", "value": "6.3 ± 0.1", "unit": "nM"},
      {"measurement": "bioavailability", "setting": "[10]; assumed, oral ref 18", "value": "approximately 33%"},
      {"measurement": "Tmax", "setting": "[10]; postdose, as stated for previous studies", "value": "approximately 1 hour"},
      {"measurement": "Kd", "setting": "M3 mAChR", "value": "3.9 ± 0.1", "unit": "nM"},
      {"measurement": "tolerability", "setting": "healthy elderly subjects [11]", "value": "well tolerated"},
      {"measurement": "tolerability", "setting": "healthy elderly subjects [11]; listed as Biperiden", "value": "very well tolerated"},
      {"measurement": "pupil/iris ratio left eye, mean difference", "setting": "healthy elderly subjects [12]; 4 mg oral, vs placebo", "value": 0.065},
      {"measurement": "pupil/iris ratio right eye, mean difference", "setting": "healthy elderly subjects [12]; 4 mg oral, vs placebo", "value": 0.07341},
      {"measurement": "pupil/iris ratio in both eyes, recovery", "setting": "healthy elderly subjects [12]; 22 hours postdose", "value": "not normalized 22 hours postdose"},
      {"measurement": "decrease in mean adaptive tracking test performance", "setting": "healthy elderly subjects [13]; 2 mg oral", "value": 1.36, "unit": "percentage point"},
      {"measurement": "adaptive tracking, change compared with placebo", "setting": "healthy elderly subjects [13]; 4 mg oral", "value": "−2.1", "unit": "percentage point"},
      {"measurement": "decrease in mean adaptive tracking test performance", "setting": "healthy elderly subjects [13]; 4 mg oral", "value": "2.10 percentage point and 2.1 percentage point"},
      {"measurement": "Kd", "setting": "M1 mAChR", "value": "0.48 ± 0.02", "unit": "nM"}
    ]},
    {"smiles": "NC(=O)C(c1ccccc1)(c1ccccc1)[C@@H]1CCN(CCc2ccc3c(c2)CCO3)C1", "note": "[darifenacin]", "values": [
      {"measurement": "effect on body sway", "setting": "healthy subjects [14]", "value": "increase body sway"}
    ]},
    {"smiles": "CN1[C@@H]2C[C@@H](OC(=O)[C@H](CO)c3ccccc3)C[C@H]1[C@@H]1O[C@@H]12", "note": "[scopolamine]", "values": [
      {"measurement": "peak saccadic velocity, effect", "setting": "healthy subjects [15]", "value": "concentration‐related decrease"}
    ]}
  ]
}
